The text below walks through data of PMC6531791 (Molecular Metabolism, 2019).

Holding throughout (assay type): in vivo, mouse
The nature of series [1]: Accelerating rotarod test, MPTP model. As to conditions: WT mice; MPTP after saline, ghrelin or Dln101 pre-treatment; vehicle = 88.9 ± 6.4; mean ± SEM, n = 5–11 per group.
A further series deals with SN DA neurons (TH+). In words: In situ detection of ROS with dihydroethidium. To be noted: following MPTP exposure, with or without Dln101 pre-treatment; n = 4–6 per group. In outline: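 Dihydroethidium, 200 μl of a 1 mg/ml stock in 1% DMSO, was injected into the tail vein. Mice were perfused 3 h later. Midbrain sections were co-immunostained for TH. DHE fluorescence intensity was quantified in TH+ cells, n = 4–6 per group.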

Series [2] has as its system SN DA neuron mitochondria. In words: Electron microscopy analysis of mitochondrial morphology in SN DA neurons. To be noted: for Mitochondrial average area in SN DA cells / Mitochondrial cytoplasmic coverage: WT mice; for Mitochondrial average area in SN DA cells: vehicle = 0.143 ± 0.004, n = 102–473 per group; for Mitochondrial cytoplasmic coverage: vehicle = 9.94% ± 1.1; for average mitochondrial area in SN DA cells / mitochondrial coverage of cytoplasmic area / mitochondrial units per cell: iCre-DAT MFN2KO animals; for average mitochondrial area in SN DA cells: untreated KO = 0.163 ± 0.005; for mitochondrial coverage of cytoplasmic area: untreated KO = 9.35% ± 0.56; for mitochondrial units per cell: untreated KO = 80 ± 12. The procedure, abridged: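 Mice got test peptide (15 nmoles) or saline s.c. daily for 10 days, 15 min before dark onset. […] Perfusion: ice-cold saline, then 4% PFA/15% picric acid/0.1% glutaraldehyde in 0.1M PB. Sections were freeze-thawed and immunolabelled. Mitochondria required visible cristae and a double membrane. Coverage = summed mitochondrial area / (cell − nucleus area), %.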

A further series has as its system microglia in SN. In words: Microglia immunostaining with IBA-1 antibody in SN. To be noted: after MPTP exposure, with or without Dln101 pre-treatment. In outline:
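Sections were blocked in 5% normal goat serum, 1% BSA, 0.1% glycine and 0.1% L-lysine. Rabbit polyclonal anti-IBA-1 (1:3000) was applied overnight at 4 °C, then a biotinylated secondary with ABC/DAB or avidin-Alexa 488. TH was co-stained.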

Where [3] appears, read: 1 day after MPTP (15 mg/kg), alone or after Dln101 pre-treatment.

The structures appear in SMILES notation.

Regarding `CN1CC=C(c2ccccc2)CC1` [MPTP, 1-methyl-4-phenyl-1,2,5,6 tetrahydropyridine], in series [1], the “Latency to fall from the rotarod” value is 51.0 ± 5.0 s. Besides, the “increase in ROS production in SN DA neurons (DHE fluorescence)” value in the series on SN DA neurons (TH+) was determined as 7.46 fold. In addition, in series [2] (4 h after MPTP (15 mg/kg)), the “Mitochondrial average area in SN DA cells” value was determined as 0.112 ± 0.006 μm^2 and the Mitochondrial cytoplasmic coverage is listed as 8.66% ± 0.68. Moreover, in series [2] (setting [3]), the “Mitochondrial average area in SN DA cells” value was found to be 0.176 ± 0.006 μm^2 and the Mitochondrial cytoplasmic coverage was 6.144% ± 0.51. Further, the “average mitochondrial area in SN DA cells” value in series [2] (4h after MPTP, n = 421–1456) turned out to be 0.179 ± 0.004. Moreover, in series [2] (4h after MPTP), the “mitochondrial coverage of cytoplasmic area” value amounted to 10.22 ± 0.69% and the “mitochondrial units per cell” value worked out at 52 ± 6. In series [2] (3days after MPTP), the “average mitochondrial area in SN DA cells” value came to 0.287 ± 0.006, the “mitochondrial coverage of cytoplasmic area” value amounted to 23.32 ± 4.21% and the “mitochondrial units per cell” value came out at 29 ± 3. Moreover, in the series on microglia in SN, the “microglial morphology / activation in SN (IBA1 immunostaining)” value was “microglial activation”.
